Active and inactive are the calls of the source. The rule behind the calls is not given here.
Key:
[1] = Neurotoxicity in po dosed Sprague-Dawley albino rat assessed as minimal motor impairment by rotarod test; type: toxicity, organism-based; conditions: in vivo
Outline: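 Rats dosed orally; 4 rats per time point after dosing. Neurotoxicity was scored as motor impairment or sedation and reported as number of animals affected over number tested.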

[2] = tested on: Mus musculus; assay: Anticonvulsant activity in albino CF1 mouse assessed as protection against subcutaneous metrazol-induced seizures at 30 mg/kg, ip after 0.5 hrs; type: functional, organism-based; parameters: dose 30 mg/kg
Outline: (§1)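 Mice dosed ip at 30, 100 or 300 mg/kg, then tested 0.5 h and 4 h after administration in the MES or scMet test. Protection was recorded as animals protected over animals tested. Neurotoxicity was recorded as motor impairment or sedation, as animals affected over animals tested.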

[3] = tested on: Mus musculus; assay: Anticonvulsant activity in albino CF1 mouse assessed as protection against subcutaneous metrazol-induced seizures at 100 mg/kg, ip after 0.5 hrs; type: functional, organism-based; parameters: dose 100 mg/kg; outline: as §1
[4] = tested on: Mus musculus; assay: Anticonvulsant activity in albino CF1 mouse assessed as protection against subcutaneous metrazol-induced seizures at 300 mg/kg, ip after 0.5 hrs; type: functional, organism-based; parameters: dose 300 mg/kg; outline: as §1
[5] = tested on: Mus musculus; assay: Anticonvulsant activity in albino CF1 mouse assessed as protection against subcutaneous metrazol-induced seizures at 30 mg/kg, ip after 4 hrs; type: functional, organism-based; parameters: dose 30 mg/kg; outline: as §1
[6] = tested on: Mus musculus; assay: Anticonvulsant activity in albino CF1 mouse assessed as protection against subcutaneous metrazol-induced seizures at 100 mg/kg, ip after 4 hrs; type: functional, organism-based; parameters: dose 100 mg/kg; outline: as §1
[7] = tested on: Mus musculus; assay: Anticonvulsant activity in albino CF1 mouse assessed as protection against subcutaneous metrazol-induced seizures at 300 mg/kg, ip after 4 hrs; type: functional, organism-based; parameters: dose 300 mg/kg; outline: as §1
[8] = tested on: Mus musculus; assay: Anticonvulsant activity in albino CF1 mouse assessed as protection against maximal electroshock-induced seizures at 30 mg/kg, ip after 0.5 hrs; type: functional, organism-based; parameters: dose 30 mg/kg; outline: as §1
[9] = tested on: Mus musculus; assay: Anticonvulsant activity in albino CF1 mouse assessed as protection against maximal electroshock-induced seizures at 100 mg/kg, ip after 0.5 hrs; type: functional, organism-based; parameters: dose 100 mg/kg; outline: as §1
[10] = tested on: Mus musculus; assay: Anticonvulsant activity in albino CF1 mouse assessed as protection against maximal electroshock-induced seizures at 300 mg/kg, ip after 0.5 hrs; type: functional, organism-based; parameters: dose 300 mg/kg; outline: as §1
[11] = tested on: Mus musculus; assay: Anticonvulsant activity in albino CF1 mouse assessed as protection against maximal electroshock-induced seizures at 30 mg/kg, ip after 4 hrs; type: functional, organism-based; parameters: dose 30 mg/kg; outline: as §1
[12] = tested on: Mus musculus; assay: Anticonvulsant activity in albino CF1 mouse assessed as protection against maximal electroshock-induced seizures at 100 mg/kg, ip after 4 hrs; type: functional, organism-based; parameters: dose 100 mg/kg; outline: as §1
[13] = tested on: Mus musculus; assay: Anticonvulsant activity in albino CF1 mouse assessed as protection against maximal electroshock-induced seizures at 300 mg/kg, ip after 4 hrs; type: functional, organism-based; parameters: dose 300 mg/kg; outline: as §1
[14] = tested on: Mus musculus; assay: Neurotoxicity in albino CF1 mouse assessed as minimal motor impairment at 30 mg/kg, ip after 0.5 hrs by rotarod test; type: toxicity, organism-based; parameters: dose 30 mg/kg, route intraperitoneal; conditions: in vivo; outline: as §1
[15] = tested on: Mus musculus; assay: Neurotoxicity in albino CF1 mouse assessed as minimal motor impairment at 300 mg/kg, ip after 0.5 hrs by rotarod test; type: toxicity, organism-based; parameters: dose 300 mg/kg, route intraperitoneal; conditions: in vivo; outline: as §1
[16] = tested on: Mus musculus; assay: Neurotoxicity in albino CF1 mouse assessed as minimal motor impairment at 30 mg/kg, ip after 4 hrs by rotarod test; type: toxicity, organism-based; parameters: dose 30 mg/kg, route intraperitoneal; conditions: in vivo; outline: as §1
[17] = tested on: Mus musculus; assay: Neurotoxicity in albino CF1 mouse assessed as minimal motor impairment at 100 mg/kg, ip after 4 hrs by rotarod test; type: toxicity, organism-based; parameters: dose 100 mg/kg, route intraperitoneal; conditions: in vivo; outline: as §1
[18] = tested on: Mus musculus; assay: Neurotoxicity in albino CF1 mouse assessed as minimal motor impairment at 300 mg/kg, ip after 4 hrs by rotarod test; type: toxicity, organism-based; parameters: dose 300 mg/kg, route intraperitoneal; conditions: in vivo; outline: as §1
[19] = tested on: Rattus norvegicus; assay: Anticonvulsant activity in Sprague-Dawley albino rat assessed as protection against maximal electroshock-induced seizures at 30 mg/kg, po after 15 mins; type: functional, organism-based; parameters: dose 30 mg/kg
Outline: (§2)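 Rats dosed orally. Anti-MES protection was scored as animals protected over animals tested at each time after dosing. Neurotoxicity was scored as motor impairment or sedation, as animals affected over animals tested.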

[20] = tested on: Rattus norvegicus; assay: Anticonvulsant activity in Sprague-Dawley albino rat assessed as protection against maximal electroshock-induced seizures at 30 mg/kg, po after 30 mins; type: functional, organism-based; parameters: dose 30 mg/kg; outline: as §2
[21] = tested on: Rattus norvegicus; assay: Anticonvulsant activity in Sprague-Dawley albino rat assessed as protection against maximal electroshock-induced seizures at 30 mg/kg, po after 1 hr; type: functional, organism-based; parameters: dose 30 mg/kg; outline: as §2
[22] = tested on: Rattus norvegicus; assay: Anticonvulsant activity in Sprague-Dawley albino rat assessed as protection against maximal electroshock-induced seizures at 30 mg/kg, po after 2 hrs; type: functional, organism-based; parameters: dose 30 mg/kg; outline: as §2
[23] = tested on: Rattus norvegicus; assay: Anticonvulsant activity in Sprague-Dawley albino rat assessed as protection against maximal electroshock-induced seizures at 30 mg/kg, po after 4 hrs; type: functional, organism-based; parameters: dose 30 mg/kg; outline: as §2
[24] = tested on: Rattus norvegicus; assay: Anticonvulsant activity in Sprague-Dawley albino rat assessed as protection against maximal electroshock-induced seizures at 100 mg/kg, po after 30 mins; type: functional, organism-based; parameters: dose 100 mg/kg; outline: as §2
[25] = tested on: Rattus norvegicus; assay: Anticonvulsant activity in Sprague-Dawley albino rat assessed as protection against maximal electroshock-induced seizures at 100 mg/kg, po after 4 hrs; type: functional, organism-based; parameters: dose 100 mg/kg; outline: as §2
[26] = tested on: Rattus norvegicus; assay: Neurotoxicity in Sprague-Dawley albino rat assessed as minimal motor impairment at 30 mg/kg, po by rotarod test; type: toxicity, organism-based; parameters: dose 30 mg/kg, route oral; conditions: in vivo; outline: as §2
[27] = tested on: Rattus norvegicus; assay: Neurotoxicity in Sprague-Dawley albino rat assessed as minimal motor impairment at 100 mg/kg, po by rotarod test; type: toxicity, organism-based; parameters: dose 100 mg/kg, route oral; conditions: in vivo; outline: as §2
[28] = tested on: Rattus norvegicus; assay: Anticonvulsant activity in po dosed Sprague-Dawley albino rat assessed as protection against maximal electroshock-induced seizures; type: functional
Outline: (§3)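 Quantitative testing: rats dosed orally or ip in MES and scMet tests, and mice dosed ip, including the 6 Hz (32 mA) psychomotor seizure test. ED50 and TD50 were reported in mg/kg with ranges in parentheses. Protective index was calculated as TD50/ED50.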

[29] = tested on: Rattus norvegicus; assay: Protective index, ratio of TD50 for po dosed Sprague-Dawley albino rat by rotarod test to ED50 for po dosed Sprague-Dawley albino rat by maximal electroshock seizures test; type: functional
Outline: (§4)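 Protective index calculated as TD50/ED50, with TD50 and ED50 taken from the same species and dosing route.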

[30] = tested on: Rattus norvegicus; assay: Anticonvulsant activity in po dosed Sprague-Dawley albino rat assessed as protection against subcutaneous metrazol-induced seizures; type: functional; outline: as §3
[31] = tested on: Rattus norvegicus; assay: Protective index, ratio of TD50 for po dosed Sprague-Dawley albino rat by rotarod test to ED50 for po dosed Sprague-Dawley albino rat by subcutaneous metrazol seizures test; type: functional; outline: as §4
[32] = tested on: Rattus norvegicus; assay: Neurotoxicity in pilocarpine-induced status epilepticus Sprague-Dawley albino rat model assessed as minimal motor impairment at 300 mg/kg, ip after 0.25 hr by rotarod test; type: toxicity, organism-based; parameters: dose 300 mg/kg, route intraperitoneal; conditions: in vivo
Outline: (§5)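 Rat pilocarpine status epilepticus model: test carbamate given at 0 or 30 min after the first observed Racine stage 3 motor seizure, which marks SE onset. Neurotoxicity was scored within the same model.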

[33] = tested on: Rattus norvegicus; assay: Neurotoxicity in pilocarpine-induced status epilepticus Sprague-Dawley albino rat model assessed as minimal motor impairment at 100 mg/kg, ip after 0.5 hrs by rotarod test; type: toxicity, organism-based; parameters: dose 100 mg/kg, route intraperitoneal; conditions: in vivo
[34] = tested on: Rattus norvegicus; assay: Neurotoxicity in pilocarpine-induced status epilepticus Sprague-Dawley albino rat model assessed as minimal motor impairment at 300 mg/kg, ip after 0.5 hrs by rotarod test; type: toxicity, organism-based; parameters: dose 300 mg/kg, route intraperitoneal; conditions: in vivo; outline: as §5
[35] = tested on: Rattus norvegicus; assay: Neurotoxicity in pilocarpine-induced status epilepticus Sprague-Dawley albino rat model assessed as minimal motor impairment at 100 mg/kg, ip after 1 hr by rotarod test; type: toxicity, organism-based; parameters: dose 100 mg/kg, route intraperitoneal; conditions: in vivo
[36] = tested on: Rattus norvegicus; assay: Neurotoxicity in pilocarpine-induced status epilepticus Sprague-Dawley albino rat model assessed as minimal motor impairment at 300 mg/kg, ip after 1 hr by rotarod test; type: toxicity, organism-based; parameters: dose 300 mg/kg, route intraperitoneal; conditions: in vivo; outline: as §5
[37] = tested on: Rattus norvegicus; assay: Neurotoxicity in pilocarpine-induced status epilepticus Sprague-Dawley albino rat model assessed as minimal motor impairment at 100 mg/kg, ip after 2 hrs by rotarod test; type: toxicity, organism-based; parameters: dose 100 mg/kg, route intraperitoneal; conditions: in vivo
[38] = tested on: Rattus norvegicus; assay: Neurotoxicity in pilocarpine-induced status epilepticus Sprague-Dawley albino rat model assessed as minimal motor impairment at 300 mg/kg, ip after 2 hrs by rotarod test; type: toxicity, organism-based; parameters: dose 300 mg/kg, route intraperitoneal; conditions: in vivo; outline: as §5
[39] = tested on: Rattus norvegicus; assay: Neurotoxicity in pilocarpine-induced status epilepticus Sprague-Dawley albino rat model assessed as minimal motor impairment at 100 mg/kg, ip after 4 hrs by rotarod test; type: toxicity, organism-based; parameters: dose 100 mg/kg, route intraperitoneal; conditions: in vivo
[40] = tested on: Rattus norvegicus; assay: Neurotoxicity in pilocarpine-induced status epilepticus Sprague-Dawley albino rat model assessed as minimal motor impairment at 300 mg/kg, ip after 4 hrs by rotarod test; type: toxicity, organism-based; parameters: dose 300 mg/kg, route intraperitoneal; conditions: in vivo; outline: as §5

CCCC(CCC)COC(N)=O
TD50 [1]: > 500 mg/kg
Activity [2]: inactive
Activity [3]: inactive
Activity [4]: Active
Activity [5]: inactive
Activity [6]: inactive
Activity [7]: Active
Activity [8]: inactive
Activity [9]: Active
Activity [10]: Active
Activity [11]: inactive
Activity [12]: inactive
Activity [13]: Active
Activity [14]: Non-toxic
Activity [15]: Toxic
Activity [16]: Non-toxic
Activity [17]: Non-toxic
Activity [18]: Toxic
Activity [19]: inactive
Activity [20]: inactive
Activity [21]: inactive
Activity [22]: inactive
Activity [23]: inactive
Activity [24]: Active
Activity [25]: inactive
Activity [26]: Non-toxic
Activity [27]: Non-toxic
ED50 [28]: 35 mg/kg
Ratio TD50/ED50 [29]: >14
ED50 [30]: > 125 mg/kg
Ratio TD50/ED50 [31]: >4
Activity [32]: Toxic
Activity [33]: Non-toxic
Activity [34]: Toxic
Activity [35]: Non-toxic
Activity [36]: Toxic
Activity [37]: Non-toxic
Activity [38]: Toxic
Activity [39]: Non-toxic
Activity [40]: Toxic

Reference: ChEMBL document CHEMBL2086252, “Syntheses and evaluation of anticonvulsant activity of novel branched alkyl carbamates” (J Med Chem, 2012)
